Consider 35 compounds from ChEMBL document CHEMBL3259663, “3-Amido-3-aryl-piperidines: A Novel Class of Potent, Selective, and Orally Active GlyT1 Inhibitors” (ACS Med Chem Lett, 2014).

pEC50, pIC50: −log10 of the molar value.

For assay [1], the target named is T1, Sodium- and chloride-dependent glycine transporter 1 (Homo sapiens, UniProt P48067).
T1 sequence (P48067 whole entry): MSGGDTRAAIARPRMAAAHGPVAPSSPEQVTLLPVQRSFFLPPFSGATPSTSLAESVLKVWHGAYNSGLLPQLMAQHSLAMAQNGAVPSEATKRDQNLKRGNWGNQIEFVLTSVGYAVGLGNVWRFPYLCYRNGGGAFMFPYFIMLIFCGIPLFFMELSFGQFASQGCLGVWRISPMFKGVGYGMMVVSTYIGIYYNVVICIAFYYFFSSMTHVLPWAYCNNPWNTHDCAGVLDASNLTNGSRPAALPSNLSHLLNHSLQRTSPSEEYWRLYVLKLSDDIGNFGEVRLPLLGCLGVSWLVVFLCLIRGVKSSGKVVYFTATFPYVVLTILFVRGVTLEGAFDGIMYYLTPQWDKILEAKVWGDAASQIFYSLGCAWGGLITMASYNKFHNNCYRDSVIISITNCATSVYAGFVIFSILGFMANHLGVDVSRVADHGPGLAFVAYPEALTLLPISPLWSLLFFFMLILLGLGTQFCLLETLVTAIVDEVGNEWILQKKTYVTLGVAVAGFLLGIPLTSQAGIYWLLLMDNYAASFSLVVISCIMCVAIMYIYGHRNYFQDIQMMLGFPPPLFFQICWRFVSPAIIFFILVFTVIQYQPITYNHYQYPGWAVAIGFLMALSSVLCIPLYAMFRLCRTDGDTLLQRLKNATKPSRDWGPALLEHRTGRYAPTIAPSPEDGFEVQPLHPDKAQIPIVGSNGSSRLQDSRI
The assay is described as follows: Inhibition of human GlyT1 expressed in cells assessed as [3H]glycine uptake. The format is cell-based. The method in brief:
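[³H]-glycine uptake inhibition in cells transfected with human GlyT1. EC₅₀ values are the average of at least two independent experiments.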

Assay [2] addresses T1, Sodium- and chloride-dependent glycine transporter 1. The assay is described as follows: Inhibition of GlyT1 (unknown origin).

A word on the pEC50: it is −log10 of the EC50, conventionally taken in molar units. In the case of `COc1cc(C(F)(F)F)cc(C(F)(F)F)c1C(=O)NC1(c2ccccc2)CCCN(CC2CC2)C1` (racemic), the pEC50 in assay [1] is 6.42.

Regarding `CSc1cc(C(F)(F)F)ccc1C(=O)NC1(c2ccccc2)CCCN(C)C1` (racemic), the pEC50 in assay [1] is 7.17.

For `COc1cc(C(F)(F)F)ccc1C(=O)NC1(c2ccccc2)CCCN(C)C1` (racemic), in assay [1], the pEC50 was 5.32.

In the case of `COc1cc(C(F)(F)F)cc(SC)c1C(=O)NC1(c2ccc(Cl)cc2)CCCN(C)C1` (racemic), the pEC50 in assay [1] is 7.55.

`CN1CCCC(NC(=O)c2ccc(C(F)(F)F)cc2F)(c2ccccc2)C1` (racemic): in assay [1], the pEC50 is 5.00.

On to `COc1cc(C(F)(F)F)cc(SC)c1C(=O)NC1(c2ncccn2)CCCN(C)C1` (racemic), for which the pEC50 in assay [1] is below 5.00.

One may read the pIC50 as the IC50 on a negative log10 scale, so that one unit is a factor of ten. A higher pIC50 goes with a low IC50. In assay [2], `COc1cc(C(F)(F)F)cc(C(F)(F)F)c1C(=O)NC1(c2ccccc2)CCCN(C)C1` (stereo not given) gave a pIC50 of 6.85.

`COc1cc(C(F)(F)F)cc(C(F)(F)F)c1C(=O)NC1(c2ccccc2)CCCNC1` (racemic): the pEC50 in assay [1] is 6.18.

On to `COc1cc(C(F)(F)F)cc(SC)c1C(=O)NC1(c2ccccc2)CCCN(C)C1` (racemic), for which the pEC50 in assay [1] was 7.62.

On to `CN1CCCC(NC(=O)c2ccc(Cl)cc2Cl)(c2ccccc2)C1` (racemic), for which, in assay [1], the pEC50 was 6.17.

`CN1CCCC(NC(=O)c2ccc(C(F)(F)F)cc2C#N)(c2ccccc2)C1` (racemic): in assay [1], the pEC50 was below 5.00.

For the compound `COc1cc(C(F)(F)F)cc(SC)c1C(=O)N[C@]1(c2ccccc2)CCCN(C)C1`, the pEC50 in assay [1] is 6.74.

Turning to `COc1cc(C(F)(F)F)cc(C(F)(F)F)c1C(=O)NC1(c2ccccc2)CCCN(Cc2ccccc2)C1` (racemic), the pEC50 in assay [1] was 5.17.

`CN1CCCC(NC(=O)c2ccc(C(F)(F)F)cc2Br)(c2ccccc2)C1` (racemic): the negative logarithm of the EC50 (pEC50) in assay [1] was 6.52.

For the compound `COc1cc(C(F)(F)F)cc(SC)c1C(=O)NC1(c2ccc(F)cn2)CCCN(C)C1` (racemic), the pEC50 in assay [1] was 6.74.

Regarding `COc1cc(C(F)(F)F)cc(SC)c1C(=O)NC1(c2ccc(C)cc2)CCCN(C)C1` (racemic), in assay [1], the pEC50 was 6.64.

Turning to `COc1cc(C(F)(F)F)cc(SC)c1C(=O)NC1(c2ccncc2)CCCN(C)C1` (racemic), the pEC50 in assay [1] was 7.22.

Consider `COc1cc(C(F)(F)F)cc(SC)c1C(=O)NC1(c2ccncn2)CCCN(C)C1` (racemic), for which the pEC50 in assay [1] was 5.77.

Turning to `COc1ccc(C2(NC(=O)c3c(OC)cc(C(F)(F)F)cc3SC)CCCN(C)C2)cc1` (racemic), the pEC50 in assay [1] was 6.77.

Turning to `COc1cc(C(F)(F)F)cc(SC)c1C(=O)NC1(c2cccc(Cl)c2)CCCN(C)C1` (racemic), in assay [1], the pEC50 is 7.60.

Turning to `CN1CCCC(NC(=O)c2ccc(C(F)(F)F)cc2)(c2ccccc2)C1` (racemic), in assay [1], the pEC50 is below 5.00.

In the case of `COc1cc(C(F)(F)F)cc(SC)c1C(=O)NC1(c2ccc(F)cc2)CCCN(C)C1` (racemic), the pEC50 in assay [1] was 7.59.

As for `COc1cc(C(F)(F)F)cc(C(F)(F)F)c1C(=O)NC1(c2ccccc2)CCCN(S(C)(=O)=O)C1` (racemic), the pEC50 in assay [1] was below 5.00.

With `Cc1cc(C(F)(F)F)ccc1C(=O)NC1(c2ccccc2)CCCN(C)C1` (racemic), in assay [1], the pEC50 is 6.49.

For `COc1cccc(C2(NC(=O)c3c(OC)cc(C(F)(F)F)cc3SC)CCCN(C)C2)c1` (racemic), the pEC50 in assay [1] was 6.96.

Turning to `CCN1CCCC(NC(=O)c2c(OC)cc(C(F)(F)F)cc2C(F)(F)F)(c2ccccc2)C1` (racemic), the pEC50 in assay [1] is 6.64.

For `CN1CCCC(NC(=O)c2ccc(C(F)(F)F)cc2C(F)(F)F)(c2ccccc2)C1` (racemic), in assay [1], the pEC50 is 6.27.

On to `COc1cc(C(F)(F)F)cc(C(F)(F)F)c1C(=O)NC1(c2ccccc2)CCCN(C2CCCC2)C1` (racemic), for which, in assay [1], the pEC50 was 6.57.

As for `COc1cc(C(F)(F)F)cc(C(F)(F)F)c1C(=O)NC1(c2ccccc2)CCCN(C(C)C)C1` (racemic), the pEC50 in assay [1] was 6.64.

For `COc1cc(C(F)(F)F)cc(SC)c1C(=O)NC1(c2cnccn2)CCCN(C)C1` (racemic), the pEC50 in assay [1] was 5.78.

For the compound `COc1cc(C(F)(F)F)cc(C(F)(F)F)c1C(=O)NC1(c2ccccc2)CCCN(C(C)=O)C1` (racemic), the pEC50 in assay [1] was below 5.00.

As to `COc1cc(C(F)(F)F)cc(SC)c1C(=O)NC1(c2cccc(F)c2)CCCN(C)C1` (racemic), the pEC50 in assay [1] was 7.32.

With `COc1cccc(C(F)(F)F)c1C(=O)NC1(c2ccccc2)CCCN(C)C1` (racemic), the pEC50 in assay [1] was 5.82.

For the compound `COc1cc(C(F)(F)F)cc(SC)c1C(=O)NC1(c2cccnc2)CCCN(C)C1` (racemic), the pEC50 in assay [1] was 7.27.

Regarding `COc1cc(C(F)(F)F)cc(C(F)(F)F)c1C(=O)NC1(c2ccccc2)CCCN(C(=O)c2ccccc2)C1` (racemic), in assay [1], the pEC50 was below 5.00.
